Data reported in ChEMBL document CHEMBL1773005, “The antibacterial ent-eusynstyelamide B and eusynstyelamides D, E, and F from the Arctic bryozoan Tegella cf. spitzbergensis” (J Nat Prod, 2011).
≈ marks a conversion by molar mass, not a printed value.

Legend:
Escherichia coli = test: Antibacterial activity against Escherichia coli ATCC 25922 after 24 hrs by microtiter plate assay; assay type: functional; conditions: ATCC 25922, 24 h
Method in brief: (§1)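 Log-phase cultures grown at 37 C in Mueller Hinton broth, diluted to about 5 × 10^5 cells per well, then mixed 1:1 with compound dissolved in water. Growth followed by continuous optical density reading. MIC taken as the lowest concentration giving no OD change after 24 h at 37 C. Tested in duplicate over 2–100 μg/mL; cecropin B (25 μM) served as positive control.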

Staphylococcus aureus [1] = test: Antibacterial activity against methicillin-resistant Staphylococcus aureus ATCC 33591 after 24 hrs by microtiter plate assay; assay type: functional; conditions: ATCC 33591, 24 h
Method in brief: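 Log-phase bacteria at about 5 × 10^5 cells per well in Mueller Hinton broth, 37 C, were mixed with compounds dissolved in water, 2–100 μg/mL, in duplicate. Optical density was monitored continuously. MIC was taken as the lowest concentration giving no change in optical density after 24 h. Cecropin B (25 μM) served as positive control.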

Staphylococcus aureus [2] = test: Antibacterial activity against Staphylococcus aureus ATTC 9144 after 24 hrs by microtiter plate assay; assay type: functional; conditions: ATTC 9144, 24 h; method in brief: as §1
Candida albicans = test: Antifungal activity against Candida albicans ATCC 10231 after 48 hrs by microscopy; assay type: functional; conditions: ATCC 10231, 48 h
Method in brief: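 Yeast grown on potato dextrose agar with 2% glucose at room temperature, suspended in potato dextrose broth and counted in a Bürker chamber. Spores at 2 × 10^5/mL final were mixed with compounds dissolved in water and incubated at 37 C. MIC was the lowest concentration with no visible growth at 48 h, scored microscopically. Duplicates over 2–100 μg/mL; cecropin B (6.25 μM) as positive control.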

Pseudomonas aeruginosa = test: Antibacterial activity against Pseudomonas aeruginosa ATTC 27853 after 24 hrs by microtiter plate assay; assay type: functional; conditions: ATTC 27853, 24 h; method in brief: as §1
A2058 = test: Anticancer activity against human A2058 cells after 72 hrs by CellTiter-96 cell viability assay; assay type: functional, cell-based; conditions: A2058, 72 h
Method in brief: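 A-2058 melanoma cells in exponential growth were seeded, incubated 24 h at 37 C, then exposed to compounds for 72 h. Viability was read by CellTiter96 reagent, 1 h colour development, absorbance at 485 nm. Duplicates over 2–100 μg/mL; IC50 determined.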

[3] = system: Corynebacterium glutamicum; test: Antibacterial activity against Corynebacterium glutamicum ATTC 13032 after 24 hrs by microtiter plate assay; assay type: functional; conditions: ATTC 13032, 24 h; method in brief: as §1

Row | SMILES | MIC (Escherichia coli) [µg/mL] | MIC (Staphylococcus aureus [1]) [µg/mL] | MIC (Staphylococcus aureus [2]) [µg/mL] | MIC (Candida albicans) [µg/mL] | MIC (Pseudomonas aeruginosa) [µg/mL] | IC50 (A2058) [µM] | MIC [3] [µg/mL]
1 | NCCCCNC(=O)[C@@]1(O)[C@H](c2c[nH]c3cc(Br)ccc23)[C@@](O)(Cc2c[nH]c3cc(Br)ccc23)C(=O)N1CCCCN [EUSYNSTYELAMIDE D] | 12.5 (≈ 17.7 µM) | 20 (≈ 28.4 µM) | 12.5 (≈ 17.7 µM) | 50 (≈ 71 µM) | 25 (≈ 35.5 µM) | 57 | 12.5 (≈ 17.7 µM)
2 | N=C(N)NCCCCN1C(=O)[C@](O)(Cc2c[nH]c3cc(Br)ccc23)[C@@H](c2c[nH]c3cc(Br)ccc23)[C@]1(O)C(=O)NCCCCN [EUSYNSTYELAMIDE E] | 12.5 (≈ 16.7 µM) | 20 (≈ 26.8 µM) | 12.5 (≈ 16.7 µM) | 100 (≈ 134 µM) | 25 (≈ 33.5 µM) | 114 | 12.5 (≈ 16.7 µM)
3 | N=C(N)NCCCCNC(=O)[C@@]1(O)[C@H](c2c[nH]c3cc(Br)ccc23)[C@@](O)(Cc2c[nH]c3cc(Br)ccc23)C(=O)N1CCCCN [EUSYNSTYELAMIDE F] | 12.5 (≈ 16.7 µM) | > 50 | 6.25 (≈ 8.37 µM) | 50 (≈ 67 µM) | 12.5 (≈ 16.7 µM) |  | 6.25 (≈ 8.37 µM)
